Reference: ChEMBL document CHEMBL4145632, “Selective Irreversible Inhibitors of the Wnt-Deacylating Enzyme NOTUM Developed by Activity-Based Protein Profiling” (ACS Med Chem Lett, 2018)
Calls of active or inactive are those of the source. The rule behind the calls is not given here.

How the values were obtained:
Assay type in all cases: cell-based
[1] = target: T1, Palmitoleoyl-protein carboxylesterase NOTUM (Homo sapiens, UniProt Q6P988); assay: Inhibition of rhodamine-tagged FP probe binding to NOTUM in human SW620 cells conditioned medium at 0.01 to 1 uM pretreated for 30 mins followed by rhodamine-tagged FP probe addition and measured after 30 mins by SDS-PAGE fluorescence analysis; conditions: 0.5 h
T1 sequence (Q6P988 whole entry): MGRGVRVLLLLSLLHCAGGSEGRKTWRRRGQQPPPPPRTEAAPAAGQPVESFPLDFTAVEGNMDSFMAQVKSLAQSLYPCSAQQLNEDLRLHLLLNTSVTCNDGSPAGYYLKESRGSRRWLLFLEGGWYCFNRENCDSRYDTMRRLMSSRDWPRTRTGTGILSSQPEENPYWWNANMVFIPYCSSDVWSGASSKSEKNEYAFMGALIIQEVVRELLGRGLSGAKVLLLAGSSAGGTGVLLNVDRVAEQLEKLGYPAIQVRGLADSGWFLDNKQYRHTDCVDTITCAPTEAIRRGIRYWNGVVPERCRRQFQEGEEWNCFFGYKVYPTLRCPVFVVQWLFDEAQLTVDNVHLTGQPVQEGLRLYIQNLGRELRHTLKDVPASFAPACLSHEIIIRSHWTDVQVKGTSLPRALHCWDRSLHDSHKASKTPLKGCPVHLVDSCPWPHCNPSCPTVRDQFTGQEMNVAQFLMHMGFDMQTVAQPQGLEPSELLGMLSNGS

[2] = target: T1, Palmitoleoyl-protein carboxylesterase NOTUM; assay: Inhibition of NOTUM in human SW620 cells conditioned medium at 0.01 to 1 uM measured after 30 mins by rhodamine-azide reporter tagged based SDS-PAGE fluorescence analysis; conditions: 0.5 h
Outline: (§1)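 Alkyne probe analogue was added to SW620 conditioned medium or cellular lysate for 30 min at 37 °C. Samples were clicked to a rhodamine-azide tag by copper-mediated azide–alkyne cycloaddition, then read by SDS-PAGE and in-gel fluorescence.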

[3] = target: T2, Monoacylglycerol lipase ABHD6 (Homo sapiens) (UniProt Q9BV23); assay: Inhibition of rhodamine-tagged FP probe binding to ABHD6 in human SW620 cells at 0.1 uM pretreated for 30 mins followed by rhodamine-tagged FP probe addition and measured after 30 mins by SDS-PAGE fluorescence analysis
T2 sequence (whole entry): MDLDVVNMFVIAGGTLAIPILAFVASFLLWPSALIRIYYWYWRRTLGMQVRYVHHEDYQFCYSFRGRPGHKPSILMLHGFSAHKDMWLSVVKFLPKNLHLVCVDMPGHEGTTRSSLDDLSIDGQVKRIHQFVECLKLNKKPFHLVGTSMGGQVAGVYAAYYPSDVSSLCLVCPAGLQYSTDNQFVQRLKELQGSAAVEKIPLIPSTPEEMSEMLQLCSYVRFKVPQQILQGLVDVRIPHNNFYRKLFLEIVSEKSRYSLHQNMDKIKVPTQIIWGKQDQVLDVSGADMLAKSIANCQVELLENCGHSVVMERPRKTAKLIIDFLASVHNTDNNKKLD

[4] = target: T2, Monoacylglycerol lipase ABHD6 (Homo sapiens); assay: Inhibition of ABHD6 in human SW620 cells at 0.1 uM after 30 mins by rhodamine-azide reporter tagged based SDS-PAGE fluorescence analysis; outline: as §1
[5] = target: T1, Palmitoleoyl-protein carboxylesterase NOTUM; assay: Inhibition of rhodamine-tagged FP probe binding to NOTUM in human SW620 cells conditioned media pretreated for 30 mins followed by rhodamine-tagged FP probe addition and measured after 30 mins by SDS-PAGE fluorescence analysis
[6] = target: T1, Palmitoleoyl-protein carboxylesterase NOTUM; assay: Inhibition of rhodamine-tagged FP probe binding to NOTUM in human SW620 cells conditioned media at 0.1 to 3 uM pretreated for 30 mins followed by rhodamine-tagged FP probe addition and measured after 30 mins by SDS-PAGE fluorescence analysis; conditions: 0.5 h
[7] = target: T1, Palmitoleoyl-protein carboxylesterase NOTUM; assay: Inhibition of NOTUM in human SW620 cells conditioned medium assessed as preservation of Wnt3A activity pretreated for 1 hr followed by Wnt3A producing L-cell addition for 2 hrs and subsequent […]-STF cell addition and measured after 24 hrs by luciferase reporter gene assay
[8] = target: T1, Palmitoleoyl-protein carboxylesterase NOTUM; assay: Inhibition of NOTUM in human SW620 cells conditioned medium at 10 uM after 1 hr by FP-biotin probe based LC-MS analysis relative to control
Outline: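 SW620 conditioned medium was treated with compound (0.5 or 10 μM) or DMSO for 1 h at 37 °C. Peptides were labeled with light (compound) or heavy (DMSO) formaldehyde, combined and analyzed by MS. Values are light/heavy median peptide ratios from two independent experiments, ±SEM.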

[9] = target: T2, Monoacylglycerol lipase ABHD6 (Homo sapiens); assay: Inhibition of ABHD6 in human SW620 cells at 10 uM after 2 hrs by FP-biotin probe based LC-MS analysis
[10] = target: T2, Monoacylglycerol lipase ABHD6 (Homo sapiens); assay: Inhibition of rhodamine-tagged FP probe binding to ABHD6 in human SW620 cells at 0.1 to 10 uM pretreated for 2 hrs followed by rhodamine-tagged FP probe addition and measured after 30 mins by SDS-PAGE fluorescence analysis
Outline: (§2)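 SW620 cells were treated in situ with compound at the stated concentrations for 2 h at 37 °C. Soluble and membrane proteomes were then labeled with the PPT1-directed probe ABC45 or FP-Rh. Competition was read by SDS-PAGE and in-gel fluorescence scanning.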

[11] = target: T3, Palmitoyl-protein thioesterase 1 (Homo sapiens) (UniProt P50897); assay: Inhibition of ABC45 probe binding to PPT1 in human SW620 cells at 0.1 to 10 uM pretreated for 2 hrs followed by ABC45 probe addition and measured after 30 mins by rhodamine-azide reporter tagged based SDS-PAGE fluorescence analysis; outline: as §2
T3 sequence (whole entry): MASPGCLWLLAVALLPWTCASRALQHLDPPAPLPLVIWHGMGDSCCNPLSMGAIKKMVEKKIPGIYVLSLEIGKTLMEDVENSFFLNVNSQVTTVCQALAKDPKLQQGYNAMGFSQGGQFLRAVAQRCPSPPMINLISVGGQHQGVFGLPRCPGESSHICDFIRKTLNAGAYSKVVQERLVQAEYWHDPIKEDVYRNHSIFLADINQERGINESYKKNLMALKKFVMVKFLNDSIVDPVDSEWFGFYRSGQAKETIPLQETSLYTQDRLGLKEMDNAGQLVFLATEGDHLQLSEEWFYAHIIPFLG

[12] = target: T1, Palmitoleoyl-protein carboxylesterase NOTUM; assay: Inhibition of rhodamine-tagged FP probe binding to recombinant human C-terminal FLAG-tagged NOTUM expressed in HEK293T cells pretreated for 30 mins followed by rhodamine-tagged FP probe addition and measured after 30 mins by SDS-PAGE fluorescence analysis

SMILES | IC50 [5] [nM] | inhibition (INH) [6] | inhibition [11] | other results
C#CCN1CCN(C(=O)ON2C(=O)C3CN(Cc4ccc(Cl)cc4)CCN3C2=O)c2ccccc21 (centres undefined) | – | – | – | inhibition (INH) [1]: Active; inhibition (INH) [2]: Active; inhibition [3]: inactive; inhibition [4]: inactive
COc1ccc(N2CCN(C(=O)ON3C(=O)C4CN(Cc5ccccc5Cl)CCN4C3=O)CC2)cc1 (centres undefined) | 200 | Active | – | –
O=C(c1ccc(Cl)cc1)N1CCN2C(=O)N(OC(=O)N3CCOc4ccccc43)C(=O)C2C1 (centres undefined) | > 10000 | – | – | IC50 [7]: > 5000 nM; inhibition (INH) [8]: Not Active; inhibition [9]: Active
COc1ccc(N2CCN(C(=O)ON3C(=O)C4CN(Cc5ccc(Cl)cc5)CCN4C3=O)CC2)cc1 (centres undefined) | 290 | Active | Active | inhibition [10]: Active
COc1ccc(N2CCN(C(=O)ON3C(=O)C4CN(Cc5cccc(Cl)c5)CCN4C3=O)CC2)cc1 (centres undefined) | > 10000 | Not Active | – | –

Continued, in another order:

IC50 [5] [nM] | inhibition (INH) [6] | inhibition [11] | SMILES | other results
– | – | inactive | O=C1C2CN(Cc3ccc(Oc4ccccc4)nc3)CCN2C(=O)N1OC(=O)N1CCOc2ccccc21 (centres undefined) | IC50 [12]: 1510 nM
– | – | inactive | O=C1C2CN(Cc3ccc(Cl)cc3)CCN2C(=O)N1OC(=O)N1CCOc2ccccc21 (centres undefined) | –
